# Only some compounds are listed: those with a hit (about 4.5% of all), similar ones and a draw of the others.
# GPR7 antagonist: GPR7 receptor antagonists, primary screen, cell-based, fluorescence, single concentration; Neuropeptides B/W receptor type 1 (Homo sapiens), P48145; GPR7-expressing cells, fluorescence antagonist assay; inhibition, % at 4.4 µM; 290,000 compounds, 1.1% hits; AID 1861, 2009; in the data active = inhibition above about 16%, passing the limit was not always enough;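 note: cells stimulated with the agonist NPW; 0% = agonist with vehicle and 100% = vehicle without agonist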
# CHO parental Ca: ATP-evoked calcium signal inhibitors, parental CHO, primary screen, counter-screen for OX1R antagonist project, cell-based, fluorescence, Fluo-8 calcium dye | 330,000 compounds, 0.63% hits | AID 463079, 2010 | inhibition, % at 5.6 µM | parental CHO-K1, ATP-induced calcium, Fluo-8 fluorescence;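 active = inhibition above that plate's mean sample inhibition plus 3 SD, cut at about 26% in these data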;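 note: 0% = ATP-challenged DMSO wells and 100% = DMSO wells without ATP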
#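 Material: Parental CHO cells | Reagent: ATP | Compound dosing: Single nominal dose of 5.6 µM per compound | Detection: Intracellular calcium via Fluo-8 no-wash fluorescent dye | Read-out: % inhibition of ATP-induced calcium mobilization | Benchmarks: Low control ATP plus DMSO, high control DMSO only | Replicates: Singlicate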
# TAAR1 antagonist: human TAAR1 antagonists, primary screen, Fluo-8 calcium fluorescence, CHO RD-HGA16 cells | Trace amine-associated receptor 1 (Homo sapiens), Q96RJ0 | antagonist | inhibition, % at 3 µM | 360,000 compounds, 1.5% hits;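 active = inhibition above a per-plate cutoff, the mean inhibition of test compounds on that plate plus 3 SD, cut at about 49% in these data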;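 note: 0% = DMSO plus EC80 beta-PEA response and 100% = DMSO alone without agonist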
# Target sequence (Q96RJ0 whole entry, looked up): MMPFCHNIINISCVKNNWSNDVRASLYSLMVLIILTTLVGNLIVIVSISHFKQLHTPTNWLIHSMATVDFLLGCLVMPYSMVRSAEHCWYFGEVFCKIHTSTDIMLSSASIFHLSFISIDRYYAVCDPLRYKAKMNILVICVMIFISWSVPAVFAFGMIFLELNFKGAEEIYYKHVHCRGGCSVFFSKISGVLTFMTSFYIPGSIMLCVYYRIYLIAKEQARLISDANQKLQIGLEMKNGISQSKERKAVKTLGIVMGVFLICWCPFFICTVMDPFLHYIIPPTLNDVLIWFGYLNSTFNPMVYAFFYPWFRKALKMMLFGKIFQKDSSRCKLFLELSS
#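 Assay system: RD-HGA16 CHO cells with stable hTAAR1 and Gα16 / Reagent: EC80 β-phenethylamine stimulus / Doses: 3 µM, single point / Timing: dye loading 75 min at 37 °C, then 30 min room temperature / Measured by: Fluo-8 intracellular calcium dye fluorescence, real-time kinetic reads / Controls: vehicle wells and EC80 agonist wells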
# OX1R antag-1: OX1R (HCRTR1) antagonists, primary screen, fluorescence, CHO/OX1R cells, Fluo-8 calcium, orexin A; Orexin/Hypocretin receptor type 1 (Homo sapiens), O43613; Fluo-8 calcium fluorescence; inhibition, % at 5 µM; 330,000 compounds, 0.43% hits; AID 434989, 2010;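 active = inhibition above its plate's threshold, mean inhibition of all tested compounds on the plate plus 3 SD, cut at about 37% in these data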;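 note: 0% = orexin A challenge wells and 100% = SB-334867-A antagonist wells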
# OX1R antag-2: antagonists of human orexin 1 receptor (OX1R); 330,000 compounds, 1.8% hits; Orexin/Hypocretin receptor type 1 (Homo sapiens), O43613; AID 485270, 2010; inhibition, % at 6.6 µM; OX1R-expressing cells, FRET antagonist read-out; in the data active = inhibition mostly above about 38%, no sharp cut-off; inactive = mostly below about 40%;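 note: 0% = agonist challenge alone and 100% = reference antagonist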
# TAAR1 agonist: human TAAR1 agonists, primary screen, Fluo-8 calcium fluorescence, CHO RD-HGA16 cells. vehicle wells 0%, saturating PEA agonist 100%. activation, % at 3 µM. 360,000 compounds, 0.99% hits;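 active = activation above the mean activation of all test compounds in the run plus 3 SD, cut at about 38% in these data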
#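 test system = CHO RD-HGA16 cells carrying human TAAR1 plus Gα16 | schedule = 17-24 h seeding, 75 min 37 °C dye, 30 min RT | compound dosing = 3 µM single concentration | control set = DMSO and PEA EC100 | replicates = n 1 | signal = Fluo-8 fluorescence, 5 s baseline then 140 s kinetic read | measure = percent activation vs PEA EC100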
# Numbers without * were called inactive; . = no result given.
SMILES,GPR7 antagonist,CHO parental Ca,TAAR1 antagonist,OX1R antag-1,OX1R antag-2,TAAR1 agonist
COC(=O)[C@]12C[C@H](CC(=O)N3CCSCC3)C(=O)N(CCC3=CCCCC3)C1=C[C@H](C(C)(C)C)O[C@@H]2C,.,.,-57.6,.,.,-1.6
CCOC(=O)C1(C)CCCCN1C(=O)c1cccc(Cl)c1 (stereo not drawn),.,.,-17.5,.,.,0.3
COc1cc(/C=N/NC(=O)c2ccc3nc[nH]c3c2)cc(OC)c1OC,-3.1,-12.7,.,-4.8,11.8,.
COc1ccc(OC)c(S(=O)(=O)N2CCN(c3c(C)cccc3C)CC2)c1,-15.6,26.0*,3.2,-28.8,13.0,-1.7
O=[N+]([O-])CC(c1ccccc1)c1c[nH]c2ccccc12 (stereo not drawn),.,-1.3,-12.8,-5.0,11.1,-0.4
COc1ccccc1Nc1ncccc1[N+](=O)[O-],-25.0,-2.9,-17.7,4.6,19.1,-3.2
O=C(NCc1ccc(F)cc1)c1cc(-c2ccco2)on1,3.1,31.6*,20.3,37.6,2.4,37.7*
Clc1ccccc1CSc1nnc(-c2ccccn2)n1Cc1ccco1,1.2,-23.6,17.7,23.6,57.3*,11.6
CCOC(=O)c1c(NC(=O)C2CCCN2S(=O)(=O)c2cccc3nsnc23)sc(C)c1C (stereo not drawn),.,.,-22.8,.,.,0.4
COc1ccc(CNC(=O)c2cn(Cc3ccccc3OC)c(=O)s2)cc1,.,.,-3.2,.,.,1.4
O=C(NCc1ccccn1)Nc1cccc(Cl)c1,10.8,-1.4,21.4,-9.4,23.2,4.3
COc1cc(CNC[C@H]2O[C@@H](n3ccc(N)nc3=O)[C@H](O)[C@@H]2O)ccc1OCc1cccc(Cl)c1,.,.,-7.3,.,.,1.8
CCn1c(Cn2nnc(-c3ccccc3)n2)nnc1SCC(=O)Nc1cccc(C(C)=O)c1,1.1,-8.3,7.4,8.2,55.6*,2.8
COc1ccc(-c2csc(NC(=O)CS(=O)(=O)c3ccccc3)n2)cc1,.,-0.6,-1.9,-20.3,14.9,4.8
O=C(C1=C(O)C(=O)N(CCN2CCOCC2)C1c1ccccn1)c1cccs1 (stereo not drawn),-5.8,3.0,-5.3,-4.8,58.9*,8.2
Cc1ccc(O)c(C(=O)c2cc(C#N)c(=O)n(-c3nccs3)c2)c1,0.4,30.2,47.7,30.5,6.8,50.8*
CCOC(CCNC(=O)c1cc(-c2cccs2)nc2ccccc12)OCC,-13.2,-14.1,48.6*,-28.5,14.5,19.3
Cc1ccc(Sc2cnn(-c3ccccc3)c(=O)c2Cl)cc1,-12.3,37.5*,11.1,-18.9,25.7,0.2
COCCCNC(=O)c1cccc2c(-c3ccnn3C)coc12,.,.,-9.2,.,.,0.7
O=S(=O)(Cc1ccc(Cl)cc1)Oc1ccc(Cl)cc1,.,.,54.6*,.,.,0.2
COc1cccc(CNC(=O)[C@H]2CCCN2C(=O)[C@H]2CCCN2C(=O)c2c(F)cccc2F)c1,.,.,0.0,.,.,0.4
Cc1ccc(C(=O)N2NC(c3ccc(F)cc3)C3C(=O)N(c4ccc(C)cc4)C(=O)C32)cc1 (stereo not drawn),-1.9,-33.0,5.7,-17.6,6.5,0.2
Cc1cccc2sc(N3CCN(C(=O)C4COc5ccccc5O4)CC3)nc12 (stereo not drawn),.,-10.8,42.4,-22.6,3.4,49.9*
Cc1ccc(CNC(=O)c2nnc(Cc3ccc(Cl)cc3)o2)cc1,-17.4,43.5*,-42.2,-4.5,8.5,6.7
O=C(Nc1ccccn1)c1ccc([N+](=O)[O-])o1,-5.9,-1.4,.,-6.0,72.3*,.
COCC1CCCN(C(=O)c2cc(COc3ccc4ncccc4c3)on2)C1 (stereo not drawn),11.3,54.1*,-17.4,17.9,27.4,7.6
c1ccc(-c2nc(NC3CCCC3)c3ccccc3n2)cc1,0.1,-21.2,10.6,-43.8,49.4*,5.8

# Source: PubChem BioAssay
